In ChEMBL document CHEMBL4699415, “Synthesis and anti-HBV activity of carbocyclic nucleoside hybrids with salient features of entecavir and aristeromycin” (RSC Med Chem, 2020):

Experiments:
Hepatitis B virus = experiment: Antiviral activity against Hepatitis B virus infected in human HepG2.2.15.7 assessed as reduction in HBV DNA level incubated for 9 days media replaced every 3 days once with test compound by RT-PCR analysis; type: functional, organism-based
In short: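 HepG2.2.15.7 cells, 1 × 10^4 per well, settled 24 h before exposure to a range of concentrations; drug-containing medium renewed every three days. At day nine, supernatant HBV DNA quantified by real-time PCR. IC50 is the concentration giving 50% inhibition of supernatant HBV DNA.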

[1] = Cytotoxicity against human HepG2.2.15.7 cells assessed as reduction in cell viability; type: cell-based
In short: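 HepG2.2.15.7 cells, 1 × 10^4 per well, seeded 24 h, then kept nine days with graded concentrations, medium with drug renewed every three days. Viability read by tetrazolium dye method. CC50 is the concentration reducing viable cells by 50%.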

Row | Structure (SMILES) | IC50 (Hepatitis B virus) [µM] | CC50 [1] [µM]
1 | C=C1[C@H](CO)[C@@H](O)C[C@@H]1n1cnc2c(=O)[nH]c(N)nc21 [ENTECAVIR] | 0.00018 | > 0.1
2 | C=C1[C@@H](n2cc(Br)c3c(N)ncnc32)[C@H](O)[C@H](O)[C@@]1(C)CO | 8.3 | > 100
3 | C=C1[C@@H](n2cc(I)c3c(N)ncnc32)[C@H](O)[C@H](O)[C@@]1(C)CO | 3.4 | 87.5
4 | C=C1[C@@H](n2ccc3c(N)ncnc32)[C@H](O)[C@H](O)[C@@]1(C)CO | > 100 | > 100
5 | C=C1[C@@H](n2cc(Cl)c3c(N)ncnc32)[C@H](O)[C@H](O)[C@@]1(C)CO | 22.9 | > 100
6 | Nc1ncnc2c1ncn2[C@@H]1C[C@H](CO)[C@@H](O)[C@H]1O [ARISTEROMYCIN] | > 3 | > 3
7 | C=Cc1cn([C@@H]2C(=C)[C@](C)(CO)[C@@H](O)[C@H]2O)c2ncnc(N)c12 | > 100 | > 100
8 | C=C1[C@@H](n2cc(F)c3c(N)ncnc32)[C@H](O)[C@H](O)[C@@]1(C)CO | > 100 | > 100
9 | C#Cc1cn([C@@H]2C(=C)[C@](C)(CO)[C@@H](O)[C@H]2O)c2ncnc(N)c12 | 6.3 | > 100
